According to PMC4191588 (Journal of Medicinal Chemistry, 2014):

Assays:
Ub-PCNA in H1299 cells = experiment: Western blot of monoubiquitinated PCNA; format: cell-based, human; settings: 4 hr; for change in Ub-PCNA (in words): H1299 cells, 1, 5, and 25 µM; for lowest concentration at which an increase in Ub-PCNA was observed: H1299 cells
451 kinases = settings: cited from earlier work
small panel of DUBs = settings: cited from earlier work
H1299 cells = experiment: Colony formation assay in H1299 cells; format: cell-based, human; settings: for effect on cell survival (in words) / reduction of colony formation: H1299 cells, 5 μM, 7 days; for reduction of colony formation: relative to DMSO
USP1/UAF1 = USP1/UAF1 (Homo sapiens, UniProt O94782); experiment: USP1/UAF1 quantitative high-throughput screening; format: biochemical
Mouse plasma stability = format: in vitro ADME
[1] = Aqueous chemical stability; format: physicochemical; settings: aqueous solution at room temperature
Ca^2+ channel = experiment: CEREP LeadProfilingScreen2 radioligand binding; settings: 10 μM, duplicate
Outline: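 Test compound run at 10 μM in a commercial lead-profiling panel of 80 GPCRs, ion channels and transporters.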

Caco-2 = Caco-2 permeability; format: in vitro ADME
[2] = Preliminary in vivo PK studies

Sequence of USP1/UAF1 (O94782 whole entry): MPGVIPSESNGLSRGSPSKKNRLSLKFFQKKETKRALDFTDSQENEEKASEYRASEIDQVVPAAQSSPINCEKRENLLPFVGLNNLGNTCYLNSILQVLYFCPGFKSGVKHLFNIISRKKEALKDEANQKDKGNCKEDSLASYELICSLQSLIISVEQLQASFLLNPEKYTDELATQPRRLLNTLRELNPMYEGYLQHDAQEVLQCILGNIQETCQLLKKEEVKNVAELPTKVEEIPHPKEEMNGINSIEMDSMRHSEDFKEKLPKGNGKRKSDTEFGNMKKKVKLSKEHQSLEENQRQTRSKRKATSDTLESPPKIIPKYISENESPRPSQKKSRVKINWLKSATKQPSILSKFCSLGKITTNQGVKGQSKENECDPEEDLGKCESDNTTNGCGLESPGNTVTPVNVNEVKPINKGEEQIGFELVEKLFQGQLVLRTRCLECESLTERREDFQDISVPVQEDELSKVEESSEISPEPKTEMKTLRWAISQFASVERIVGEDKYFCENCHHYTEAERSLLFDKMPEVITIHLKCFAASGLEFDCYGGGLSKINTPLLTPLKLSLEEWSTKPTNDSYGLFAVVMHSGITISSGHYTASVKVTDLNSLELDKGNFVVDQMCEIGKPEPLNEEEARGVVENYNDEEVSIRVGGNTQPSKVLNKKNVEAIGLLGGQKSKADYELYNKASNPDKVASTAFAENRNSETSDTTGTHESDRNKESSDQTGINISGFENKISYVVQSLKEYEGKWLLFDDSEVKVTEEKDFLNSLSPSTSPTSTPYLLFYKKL
Sequence of USP1/UAF1 (Q8TAF3 whole entry partner): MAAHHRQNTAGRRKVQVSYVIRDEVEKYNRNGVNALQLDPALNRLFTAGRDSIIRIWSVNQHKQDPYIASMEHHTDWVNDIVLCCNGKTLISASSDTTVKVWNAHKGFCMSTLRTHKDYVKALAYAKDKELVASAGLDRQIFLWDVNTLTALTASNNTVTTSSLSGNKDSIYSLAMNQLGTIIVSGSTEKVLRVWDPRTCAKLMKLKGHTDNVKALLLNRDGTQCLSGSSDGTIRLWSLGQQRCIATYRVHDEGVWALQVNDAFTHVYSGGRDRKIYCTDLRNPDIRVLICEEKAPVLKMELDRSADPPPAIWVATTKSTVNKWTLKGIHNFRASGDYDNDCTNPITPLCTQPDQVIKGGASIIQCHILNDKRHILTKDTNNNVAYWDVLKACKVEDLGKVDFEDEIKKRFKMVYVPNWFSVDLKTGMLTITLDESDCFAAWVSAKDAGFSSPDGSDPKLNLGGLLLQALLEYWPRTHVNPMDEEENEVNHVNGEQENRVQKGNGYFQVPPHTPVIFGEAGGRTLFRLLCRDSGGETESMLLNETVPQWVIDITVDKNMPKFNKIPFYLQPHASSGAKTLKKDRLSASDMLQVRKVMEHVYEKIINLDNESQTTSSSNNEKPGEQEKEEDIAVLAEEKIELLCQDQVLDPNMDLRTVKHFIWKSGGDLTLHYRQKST

## FC(F)(F)c1ccccc1-c1nc(NCc2cccs2)c2ccccc2n1 [Compound 1, N-(Thiophen-2-ylmethyl)-2-(2-(trifluoromethyl)phenyl)quinazolin-4-amine]
Ub-PCNA in H1299 cells
  change in Ub-PCNA (in words): dose-dependent increase in Ub-PCNA
451 kinases
  appreciable inhibition among 451 kinases: only one of 451 kinases
Small panel of DUBs
  activity against a small panel of DUBs: no significant activity
H1299 cells
  effect on cell survival (in words): minimal

## FC(F)(F)c1cccc(-c2nc(NCc3ccc(-c4cccnc4)cc3)c3ccccc3n2)c1 [Compound 22]
USP1/UAF1
  activity toward USP1/UAF1 (in words): inactivity

## FC(F)(F)c1ccc(-c2nc(NCc3ccc(-c4cccnc4)cc3)c3ccccc3n2)cc1 [Compound 23]
USP1/UAF1
  activity toward USP1/UAF1 (in words): inactivity

## CC(C)c1ccccc1-c1nc(NCc2ccc(-c3cccnc3)cc2)c2occc2n1 [Compound 48, 2-(2-Isopropylphenyl)-N-(4-(pyridin-3-yl)benzyl)furo[3,2-d]pyrimidin-4-amine]
H1299 cells
  reduction of colony formation: greater than 70%

## COc1cnc(-c2ccccc2C(C)C)nc1NCc1ccc(-c2cccnc2)cc1 [Compound 49, 2-(2-Isopropylphenyl)-5-methoxy-N-(4-(pyridin-3-yl)benzyl)pyrimidin-4-amine]
H1299 cells
  reduction of colony formation: greater than 70%

## Cc1cnc(-c2ccccc2C(C)C)nc1NCC1CCN(C)CC1 [Compound 58]
USP1/UAF1
  activity toward USP1/UAF1 (in words): complete loss of activity

## Cc1cnc(-c2ccccc2C(C)C)nc1NCC1CCN(c2cccnc2)CC1 [Compound 64, 2-(2-Isopropylphenyl)-5-methyl-N-((1-(pyridin-3-yl)piperidin-4-yl)methyl)pyrimidin-4-amine]
Ub-PCNA in H1299 cells
  change in Ub-PCNA (in words): dose-dependent increase in Ub-PCNA
  lowest concentration at which an increase in Ub-PCNA was observed: 1 µM
H1299 cells
  reduction of colony formation: greater than 70%

## Cc1cnc(-c2ccccc2C(C)C)nc1NCc1ccc(-n2ccnc2)cc1 [Compound 69, N-(4-(1H-Imidazol-1-yl)benzyl)-2-(2-isopropylphenyl)-5-methylpyrimidin-4-amine]
H1299 cells
  reduction of colony formation: greater than 70%

## Cc1cnc(-c2ccccc2C(C)C)nc1NCc1ccc(-n2ccnn2)cc1 [Compound 70, N-(4-(1H-1,2,3-Triazol-1-yl)benzyl)-5-methyl-2-(2-isopropylphenyl)pyrimidin-4-amine]
Mouse plasma stability
  stability in mouse plasma (in words): stable
Ub-PCNA in H1299 cells
  change in Ub-PCNA (in words): dose-dependent increase in Ub-PCNA
  lowest concentration at which an increase in Ub-PCNA was observed: 1 µM
[1]
  stability in PBS buffer, assay buffer, pH 2, pH 9 (in words): stable
Ca^2+ channel
  inhibition of Ca^2+ channel: > 50%
Caco-2
  Caco-2 (A→B) Papp: 22.98 10^–6 cm/s
[2]
  clearance: > 70 mL/min/kg
H1299 cells
  reduction of colony formation: greater than 70%

## Cc1cnc(-c2ccccc2C2COC2)nc1NCc1ccc(-c2cccnc2)cc1 [Compound 72, 5-methyl-2-(2-(oxetan-3-yl)phenyl)-N-(4-(pyridin-3-yl)benzyl)pyrimidin-4-amine]
USP1/UAF1
  activity toward USP1/UAF1 (in words): lost all activity

## Cc1cnc(-c2ccccc2C2COC2)nc1NCc1ccc(-n2ccnn2)cc1 [Compound 77, N-(4-(1H-1,2,3-Triazol-1-yl)benzyl)-5-methyl-2-(2-(oxetan-3-yl)phenyl)pyrimidin-4-amine]
USP1/UAF1
  activity toward USP1/UAF1 (in words): lost all activity
H1299 cells
  effect on cell survival (in words): no effect
H1299 cells; Homo sapiens, NCI-H1299, read-out: EC50 cell survival (colony formation)
  EC50: > 25 µM
